# In ChEMBL document CHEMBL2424574, “Structure-activity relationships and pharmacophore model of a noncompetitive pyrazoline containing class of GluN2C/GluN2D selective antagonists” (J Med Chem, 2013):
# Key:
# Plasma [1] = assay: Metabolic stability in mouse plasma after 2 hrs; assay type: ADME, cell-free
# Method in brief: (§1)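 Stability followed in human, rat or mouse plasma over a 2-hour time course.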
# [2] = biological target: Neuronal acetylcholine receptor subunit alpha-7 (Homo sapiens) (UniProt P36544); assay: Inhibition of human nicotinic acetylcholine receptor subunit alpha-7 expressed in Xenopus laevis oocytes assessed as inhibition of acetylcholine-induced current at 3 uM by two-electrode voltage clamp method; values are per cent of control; conditions: Oocyte
# [3] = biological target: 5-hydroxytryptamine receptor 3A (Homo sapiens) (UniProt P46098); assay: Inhibition of serotonin 5-HT3A receptor (unknown origin) expressed in Xenopus laevis oocytes assessed as inhibition of serotonin-induced current at 3 uM by two-electrode voltage clamp method; values are per cent of control; conditions: Oocyte
# Rattus norvegicus [4] = species on record: Rattus norvegicus; assay: Selectivity ratio of IC50 for recombinant rat GluN2A receptor to IC50 for recombinant rat GluN2D receptor
# Method in brief: (§2)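 Rat GluN1 co-expressed with GluN2A, GluN2B or GluN2D in Xenopus oocytes. Two-electrode voltage clamp at −40 mV in 90 NaCl, 1 KCl, 0.5 BaCl2, 0.005 EDTA, 10 HEPES (mM), pH 7.4, 23 °C; final DMSO 0.1–0.05%. IC50s came from Hill fits to averaged composite concentration-response curves (5–24 oocytes, 2–4 frogs). Ratio is GluN2A or GluN2B IC50 over GluN2D IC50.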
# [5] = biological target: Glutamate NMDA receptor; GRIN1/GRIN2B (Homo sapiens) (UniProt Q05586+Q13224); assay: Inhibition of GluN1/GluN2B receptor (unknown origin) expressed in Xenopus laevis oocytes assessed as inhibition of glutamate/glycine-induced current at 3 uM by two-electrode voltage clamp method; values are per cent of control; conditions: Oocyte
# [6] = biological target: Ionotropic glutamate receptor kainate 2/5 (Homo sapiens) (UniProt Q16478+Q13002); assay: Inhibition of GluK2/GluK5 receptor (unknown origin) expressed in Xenopus laevis oocytes assessed as inhibition of AMPA-induced current at 3 uM by two-electrode voltage clamp method; values are per cent of control; conditions: Oocyte
# [7] = biological target: P2X purinoceptor 2 (Rattus norvegicus) (UniProt P49653); assay: Inhibition of rat purinergic receptor P2X subunit-2 expressed in Xenopus laevis oocytes assessed as inhibition of ATP-induced current at 3 uM by two-electrode voltage clamp method; values are per cent of control; conditions: Oocyte
# Rattus norvegicus [8] = species on record: Rattus norvegicus; assay: Selectivity ratio of IC50 for recombinant rat GluN2B receptor to IC50 for recombinant rat GluN2D receptor; method in brief: as §2
# [9] = biological target: Glutamate receptor ionotropic, NMDA 2C (Rattus norvegicus, UniProt P35439+Q00961); assay: Negative allosteric modulation of recombinant rat GluN2C receptor expressed in Xenopus laevis oocytes by two-electrode voltage clamp method; assay type: cell-based, Oocyte
# Method in brief: (§3)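 Two-electrode voltage clamp of Xenopus oocytes expressing rat GluN1 with GluN2A, 2B, 2C or 2D. Holding potential −40 mV in recording solution (mM: 90 NaCl, 1 KCl, 0.5 BaCl2, 0.005 EDTA, 10 HEPES, pH 7.4, 23 °C). Compounds diluted from 20 mM DMSO stocks to 0.05–0.1% final DMSO. IC50 from a Hill fit to the averaged composite concentration–response curve, 5–24 oocytes from 2–4 frogs.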
# [10] = biological target: Ionotropic glutamate receptor NMDA 1/2C (Homo sapiens) (UniProt Q05586+Q14957); assay: Inhibition of GluN1/GluN2C receptor (unknown origin) expressed in Xenopus laevis oocytes assessed as inhibition of glutamate/glycine-induced current at 3 uM by two-electrode voltage clamp method; values are per cent of control; conditions: Oocyte
# [11] = biological target: Glutamate receptor 4 (Homo sapiens) (UniProt P48058); assay: Inhibition of GluA4 receptor (unknown origin) expressed in Xenopus laevis oocytes assessed as inhibition of glutamate-induced current at 3 uM by two-electrode voltage clamp method; values are per cent of control; conditions: Oocyte
# [12] = biological target: Glycine receptor subunit alpha-1 (Homo sapiens) (UniProt P23415); assay: Inhibition of glycine receptor subunit alpha-1 (unknown origin) expressed in Xenopus laevis oocytes assessed as inhibition of glycine-induced current at 3 uM by two-electrode voltage clamp method; values are per cent of control; conditions: Oocyte
# Plasma [13] = assay: Metabolic stability in rat plasma after 2 hrs; assay type: ADME, cell-free; method in brief: as §1
# [14] = biological target: Gamma-aminobutyric acid receptor subunit rho-1 (Homo sapiens) (UniProt P24046); assay: Inhibition of human GABA C receptor subunit rho-1 receptor expressed in Xenopus laevis oocytes assessed as inhibition of GABA-induced current at 3 uM by two-electrode voltage clamp method; values are per cent of control; conditions: Oocyte
# [15] = biological target: 5-hydroxytryptamine receptor 6 (Homo sapiens, UniProt P50406); assay: Inhibition of 5HT6 receptor (unknown origin)
# Method in brief: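 Radioligand panel screening was run through the NIMH Psychoactive Drug Screening Program with compounds at 5 µM.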
# [16] = biological target: Neuronal acetylcholine receptor; alpha9/alpha10 (Homo sapiens) (UniProt Q9UGM1+Q9GZZ6); assay: Inhibition of nicotinic acetylcholine receptor subunit alpha-9 alpha-10 (unknown origin) expressed in Xenopus laevis oocytes assessed as inhibition of acetylcholine-induced current at 3 uM by two-electrode voltage clamp method; values are per cent of control; conditions: Oocyte
# [17] = biological target: Glutamate receptor 2 (Homo sapiens) (UniProt P42262); assay: Inhibition of GluA2 receptor (unknown origin) expressed in Xenopus laevis oocytes assessed as inhibition of glutamate-induced current at 3 uM by two-electrode voltage clamp method; values are per cent of control; conditions: Oocyte
# [18] = biological target: Ionotropic glutamate receptor NMDA 1/2D (Homo sapiens) (UniProt Q05586+O15399); assay: Inhibition of GluN1/GluN2D receptor (unknown origin) expressed in Xenopus laevis oocytes assessed as inhibition of glutamate/glycine-induced current at 3 uM by two-electrode voltage clamp method; values are per cent of control; conditions: Oocyte
# Plasma [19] = assay: Metabolic stability in human plasma after 2 hrs; assay type: ADME, cell-free; method in brief: as §1
# [20] = biological target: Glutamate receptor ionotropic, NMDA 2B (Rattus norvegicus, UniProt P35439+Q00960); assay: Negative allosteric modulation of recombinant rat GluN2B receptor expressed in Xenopus laevis oocytes by two-electrode voltage clamp method; assay type: cell-based, Oocyte; method in brief: as §3
# [21] = biological target: P2X purinoceptor 2 (Homo sapiens) (UniProt Q9UBL9); assay: Inhibition of human purinergic receptor P2X subunit-2 expressed in Xenopus laevis oocytes assessed as inhibition of ATP-induced current at 3 uM by two-electrode voltage clamp method; values are per cent of control; conditions: Oocyte
# [22] = biological target: Glutamate receptor 1 (Homo sapiens) (UniProt P42261); assay: Inhibition of GluA1 receptor (unknown origin) expressed in Xenopus laevis oocytes assessed as inhibition of glutamate-induced current at 3 uM by two-electrode voltage clamp method; values are per cent of control; conditions: Oocyte
# Sequence of Neuronal acetylcholine receptor subunit alpha-7 (Homo sapiens) (P36544 whole entry): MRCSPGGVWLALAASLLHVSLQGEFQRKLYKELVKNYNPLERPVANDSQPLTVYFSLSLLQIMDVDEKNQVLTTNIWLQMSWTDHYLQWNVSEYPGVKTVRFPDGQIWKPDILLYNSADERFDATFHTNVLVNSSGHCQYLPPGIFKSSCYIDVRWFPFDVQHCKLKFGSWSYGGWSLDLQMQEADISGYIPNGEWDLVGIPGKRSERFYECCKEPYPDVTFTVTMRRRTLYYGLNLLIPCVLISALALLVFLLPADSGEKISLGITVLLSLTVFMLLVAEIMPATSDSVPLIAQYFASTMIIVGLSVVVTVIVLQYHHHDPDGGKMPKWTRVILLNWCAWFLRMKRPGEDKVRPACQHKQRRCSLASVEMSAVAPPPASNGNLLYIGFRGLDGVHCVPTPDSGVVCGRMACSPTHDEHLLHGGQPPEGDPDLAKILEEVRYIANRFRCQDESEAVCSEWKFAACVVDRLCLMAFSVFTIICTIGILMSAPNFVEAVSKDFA
# Sequence of Glutamate receptor 2 (Homo sapiens) (P42262 whole entry): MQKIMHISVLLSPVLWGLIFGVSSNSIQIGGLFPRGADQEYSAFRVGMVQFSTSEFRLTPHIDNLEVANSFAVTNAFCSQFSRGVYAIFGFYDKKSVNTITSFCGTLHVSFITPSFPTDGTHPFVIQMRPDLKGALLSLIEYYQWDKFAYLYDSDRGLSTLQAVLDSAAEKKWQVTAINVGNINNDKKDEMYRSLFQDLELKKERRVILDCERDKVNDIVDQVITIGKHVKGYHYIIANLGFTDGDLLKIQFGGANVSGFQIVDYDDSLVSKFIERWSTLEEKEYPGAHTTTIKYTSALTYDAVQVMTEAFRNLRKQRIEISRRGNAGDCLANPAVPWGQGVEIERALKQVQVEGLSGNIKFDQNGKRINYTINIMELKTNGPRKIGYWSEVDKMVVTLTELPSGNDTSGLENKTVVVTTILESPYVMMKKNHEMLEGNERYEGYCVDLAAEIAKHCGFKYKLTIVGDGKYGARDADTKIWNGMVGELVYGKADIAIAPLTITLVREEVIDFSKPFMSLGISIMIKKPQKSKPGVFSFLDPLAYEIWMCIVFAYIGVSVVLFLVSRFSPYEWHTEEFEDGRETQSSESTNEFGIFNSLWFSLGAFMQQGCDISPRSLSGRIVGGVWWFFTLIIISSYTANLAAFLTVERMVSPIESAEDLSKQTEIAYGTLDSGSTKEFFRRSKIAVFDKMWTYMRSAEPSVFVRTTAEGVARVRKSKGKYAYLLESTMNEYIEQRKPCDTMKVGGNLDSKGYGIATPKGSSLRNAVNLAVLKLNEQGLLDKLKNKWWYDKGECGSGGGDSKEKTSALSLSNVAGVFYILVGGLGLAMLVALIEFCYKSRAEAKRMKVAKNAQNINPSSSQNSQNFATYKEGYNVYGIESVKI
# Sequence of Glutamate receptor 4 (Homo sapiens) (P48058 whole entry): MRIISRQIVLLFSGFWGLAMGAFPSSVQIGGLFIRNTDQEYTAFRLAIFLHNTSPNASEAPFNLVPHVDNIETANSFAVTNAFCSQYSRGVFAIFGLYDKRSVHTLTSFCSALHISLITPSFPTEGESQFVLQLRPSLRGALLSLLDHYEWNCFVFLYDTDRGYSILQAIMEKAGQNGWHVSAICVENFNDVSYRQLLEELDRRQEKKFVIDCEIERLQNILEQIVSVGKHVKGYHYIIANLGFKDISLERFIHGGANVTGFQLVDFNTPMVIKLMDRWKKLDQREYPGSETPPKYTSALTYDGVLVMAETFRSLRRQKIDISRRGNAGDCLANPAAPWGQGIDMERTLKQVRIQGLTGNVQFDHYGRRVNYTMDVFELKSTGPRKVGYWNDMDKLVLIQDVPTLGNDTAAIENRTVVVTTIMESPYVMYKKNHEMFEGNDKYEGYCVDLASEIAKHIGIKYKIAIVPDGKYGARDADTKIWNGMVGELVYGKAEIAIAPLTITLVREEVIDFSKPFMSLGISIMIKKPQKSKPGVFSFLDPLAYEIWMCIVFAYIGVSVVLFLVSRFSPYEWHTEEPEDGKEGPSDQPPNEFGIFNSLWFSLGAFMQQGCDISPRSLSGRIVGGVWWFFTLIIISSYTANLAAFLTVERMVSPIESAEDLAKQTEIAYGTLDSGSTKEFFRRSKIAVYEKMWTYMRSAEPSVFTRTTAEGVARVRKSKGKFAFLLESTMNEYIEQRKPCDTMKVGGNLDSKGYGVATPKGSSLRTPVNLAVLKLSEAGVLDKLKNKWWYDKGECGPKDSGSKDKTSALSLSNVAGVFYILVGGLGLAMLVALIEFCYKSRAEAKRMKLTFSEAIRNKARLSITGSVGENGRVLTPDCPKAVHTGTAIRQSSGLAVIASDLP
# Sequence of 5-hydroxytryptamine receptor 3A (Homo sapiens) (P46098 whole entry): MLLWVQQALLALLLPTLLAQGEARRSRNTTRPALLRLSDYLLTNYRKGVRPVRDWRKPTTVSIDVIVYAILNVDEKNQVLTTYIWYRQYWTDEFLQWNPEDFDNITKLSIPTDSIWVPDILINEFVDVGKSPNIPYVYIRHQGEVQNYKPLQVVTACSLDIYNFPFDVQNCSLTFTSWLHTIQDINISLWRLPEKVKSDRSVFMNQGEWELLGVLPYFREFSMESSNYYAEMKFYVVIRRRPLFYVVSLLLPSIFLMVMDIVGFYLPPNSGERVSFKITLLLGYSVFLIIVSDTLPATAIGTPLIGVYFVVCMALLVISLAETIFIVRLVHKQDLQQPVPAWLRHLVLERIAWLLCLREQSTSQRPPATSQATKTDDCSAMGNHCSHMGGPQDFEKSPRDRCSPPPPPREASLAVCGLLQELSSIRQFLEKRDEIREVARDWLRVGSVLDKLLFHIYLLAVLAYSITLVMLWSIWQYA
# Sequence of Glutamate receptor ionotropic, NMDA 2B (Q00960 whole entry, one chain of several): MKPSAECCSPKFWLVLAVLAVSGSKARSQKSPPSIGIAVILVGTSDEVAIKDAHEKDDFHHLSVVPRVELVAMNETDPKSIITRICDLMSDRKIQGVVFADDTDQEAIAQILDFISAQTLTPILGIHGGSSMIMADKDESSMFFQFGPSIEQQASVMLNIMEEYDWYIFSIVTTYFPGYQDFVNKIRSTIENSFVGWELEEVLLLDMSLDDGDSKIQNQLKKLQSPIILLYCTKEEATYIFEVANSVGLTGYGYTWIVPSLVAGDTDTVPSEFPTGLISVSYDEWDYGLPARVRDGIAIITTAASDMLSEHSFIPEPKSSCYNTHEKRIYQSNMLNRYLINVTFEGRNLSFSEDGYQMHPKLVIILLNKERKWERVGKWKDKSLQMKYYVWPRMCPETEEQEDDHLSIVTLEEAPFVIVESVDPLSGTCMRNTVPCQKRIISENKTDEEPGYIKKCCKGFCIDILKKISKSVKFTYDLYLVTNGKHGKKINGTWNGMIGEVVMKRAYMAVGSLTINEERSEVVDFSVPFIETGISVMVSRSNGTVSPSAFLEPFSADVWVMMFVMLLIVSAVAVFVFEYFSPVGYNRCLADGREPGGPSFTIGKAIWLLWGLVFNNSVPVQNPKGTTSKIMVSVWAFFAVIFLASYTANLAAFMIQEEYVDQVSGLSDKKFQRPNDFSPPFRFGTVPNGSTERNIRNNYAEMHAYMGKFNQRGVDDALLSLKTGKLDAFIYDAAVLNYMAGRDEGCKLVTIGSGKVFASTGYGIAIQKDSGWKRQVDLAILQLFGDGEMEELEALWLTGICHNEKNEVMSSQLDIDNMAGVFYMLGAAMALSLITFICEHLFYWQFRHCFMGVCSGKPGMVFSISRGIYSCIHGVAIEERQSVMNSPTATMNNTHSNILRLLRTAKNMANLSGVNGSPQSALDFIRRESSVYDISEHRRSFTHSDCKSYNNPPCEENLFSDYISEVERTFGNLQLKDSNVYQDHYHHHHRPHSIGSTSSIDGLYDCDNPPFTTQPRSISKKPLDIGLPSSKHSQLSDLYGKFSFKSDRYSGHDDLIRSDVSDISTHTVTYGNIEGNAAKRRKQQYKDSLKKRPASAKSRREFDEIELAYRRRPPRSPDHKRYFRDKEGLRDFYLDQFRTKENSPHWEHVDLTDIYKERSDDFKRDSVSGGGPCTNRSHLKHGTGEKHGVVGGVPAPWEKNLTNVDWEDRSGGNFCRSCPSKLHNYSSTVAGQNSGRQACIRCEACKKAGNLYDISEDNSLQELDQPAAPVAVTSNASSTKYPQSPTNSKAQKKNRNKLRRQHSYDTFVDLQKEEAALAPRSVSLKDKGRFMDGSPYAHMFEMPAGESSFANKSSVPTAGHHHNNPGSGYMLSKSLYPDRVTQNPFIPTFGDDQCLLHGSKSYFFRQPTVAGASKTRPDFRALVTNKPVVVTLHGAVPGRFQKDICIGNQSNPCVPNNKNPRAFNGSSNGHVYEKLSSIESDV
# Sequence of P2X purinoceptor 2 (Rattus norvegicus) (P49653 whole entry): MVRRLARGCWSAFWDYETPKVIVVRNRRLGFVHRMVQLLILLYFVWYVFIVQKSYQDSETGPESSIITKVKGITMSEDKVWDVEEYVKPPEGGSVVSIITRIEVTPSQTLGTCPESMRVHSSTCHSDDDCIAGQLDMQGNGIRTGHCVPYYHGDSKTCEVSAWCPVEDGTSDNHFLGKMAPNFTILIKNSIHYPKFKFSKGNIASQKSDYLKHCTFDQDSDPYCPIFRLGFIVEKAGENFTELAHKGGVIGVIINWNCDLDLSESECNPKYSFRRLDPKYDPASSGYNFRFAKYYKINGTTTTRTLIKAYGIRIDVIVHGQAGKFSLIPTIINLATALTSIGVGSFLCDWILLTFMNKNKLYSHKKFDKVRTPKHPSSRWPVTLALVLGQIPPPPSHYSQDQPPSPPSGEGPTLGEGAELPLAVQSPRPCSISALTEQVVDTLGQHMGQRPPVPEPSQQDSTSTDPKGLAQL
Compound,Stability (Plasma [1]),residual activity [2],residual activity [3],Ratio IC50 (Rattus norvegicus [4]),residual activity [5],residual activity [6],residual activity [7],Ratio IC50 (Rattus norvegicus [8]),IC50 [9],residual activity [10],residual activity [11],residual activity [12],Stability (Plasma [13]),residual activity [14],Ki [15],residual activity [16],residual activity [17],residual activity [18],Stability (Plasma [19]),IC50 [20],further results
O=C(O)CCC(=O)N1N=C(c2c(-c3ccc(Cl)cc3)c3ccccc3[nH]c2=O)CC1c1ccc(Cl)cc1 (racemic),Stable,82%,95%,48,79%,97%,97%,50,0.77 µM,21%,96%,101%,Stable,99%,> 10 µM,67%,98%,14%,Stable,22 µM,residual activity [21]: 113%; residual activity [22]: 97%
O=C(O)/C=C/C(=O)N1N=C(c2c(-c3ccc(Br)cc3)c3ccccc3[nH]c2=O)CC1c1ccc(Cl)cc1 (racemic),Stable,64%,95%,23,98%,95%,96%,63,0.2 µM,26%,97%,99%,Stable,97%,> 10 µM,72%,96%,14%,Stable,12 µM,residual activity [21]: 100%; residual activity [22]: 99%
